Our source for the MIC values is ChEMBL document CHEMBL1149769, “Synthesis and antimicrobial activity of some novel derivatives of benzofuran: part 2. The synthesis and antimicrobial activity of some novel 1-(1-benzofuran-2-yl)-2-mesitylethanone derivatives” (2008).

Molecules are shown by their SMILES. In brackets after ≈: the same amount, converted by molar mass.

Format in all cases: functional
For one test, the system named is Staphylococcus aureus. In words: Antimicrobial activity against Staphylococcus aureus ATCC 6538. In a few lines:
(§1)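 Bacteria were subcultured on blood agar for 24 h at 37 °C, then tested by broth microdilution in cation-adjusted Mueller-Hinton broth. Compounds were in DMSO and given as twofold serial dilutions from 1024 down to 1, with a final inoculum of 10^5 CFU/mL. Plates were incubated 48 h at 35 °C. MIC was the lowest concentration preventing visible growth. Growth control was drug-free inoculated broth.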

In the next test the test system is Escherichia coli. In words: Antimicrobial activity against Escherichia coli ATCC 25922. In a few lines:
as §1

The test system of the next test is Candida albicans. The test can be described thus: Antimicrobial activity against Candida albicans ATCC 10231. In a few lines:
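Yeast was subcultured on Sabouraud dextrose agar for 24 h at 35 °C. It was then tested by NCCLS M27-A broth microdilution in RPMI 1640 buffered with MOPS, pH 7.0. DMSO solutions were diluted twofold from 1024 […]. Final inoculum was 0.5×10^3–2.5×10^3 CFU/mL, read after 48 h at 35 °C. MIC was the lowest concentration visibly inhibiting growth.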

With `Cc1cc(C)c(C/C(=N/NC(N)=O)c2cc3ccccc3o2)c(C)c1`, the results for the MIC against Staphylococcus aureus, in the test with Escherichia coli and with Candida albicans were 128 µg/mL (≈ 382 µM), 64 µg/mL (≈ 191 µM) and 64 µg/mL (≈ 191 µM), respectively.

Consider `Cc1cc(C)c(C/C(=N\OC(=O)c2ccccc2)c2cc3ccccc3o2)c(C)c1`, for which the MIC – broadly, the smallest concentration in the dilution series that meets the test's criterion for growth inhibition – was 4 µg/mL (≈ 10.1 µM) in the test with Staphylococcus aureus, 32 µg/mL (≈ 80.5 µM) against Escherichia coli and 64 µg/mL (≈ 161 µM) against Candida albicans.

Take `CCOC(=O)CO/N=C(\Cc1c(C)cc(C)cc1C)c1cc2ccccc2o1`: the MIC in the test on Staphylococcus aureus, against Escherichia coli and against Candida albicans was 256 µg/mL (≈ 675 µM) in each case.

`Cc1cc(C)c(C/C(=N/OCC(=O)NN)c2cc3ccccc3o2)c(C)c1`: the MIC in the test on Staphylococcus aureus turned out to be 256 µg/mL (≈ 701 µM); with Escherichia coli, 64 µg/mL (≈ 175 µM); in the test with Candida albicans it was 32 µg/mL (≈ 87.6 µM).

As for `Cc1cc(C)c(CC(=O)CCl)c(C)c1`, the MIC with Staphylococcus aureus came to 16 µg/mL (≈ 75.9 µM); with Escherichia coli it was 64 µg/mL (≈ 304 µM); with Candida albicans, 16 µg/mL (≈ 75.9 µM).

As for `Cc1cc(C)c(CC(O)c2cc3ccccc3o2)c(C)c1` (stereo unspecified), the MIC in the test with Staphylococcus aureus was determined as 128 µg/mL (≈ 457 µM); against Escherichia coli it was 128 µg/mL (≈ 457 µM); in the test with Candida albicans it was 64 µg/mL (≈ 228 µM).

`Cc1cc(C)c(CC(=O)CSC#N)c(C)c1`: the MIC with Staphylococcus aureus was determined as 256 µg/mL (≈ 1100 µM); with Escherichia coli, 256 µg/mL (≈ 1100 µM); against Candida albicans it was 32 µg/mL (≈ 137 µM).

On to `Cc1cc(C)c(CC(O)CCl)c(C)c1` (stereo unspecified), for which the MIC in the test with Staphylococcus aureus was 128 µg/mL (≈ 602 µM); with Escherichia coli, 64 µg/mL (≈ 301 µM); with Candida albicans, 32 µg/mL (≈ 150 µM).

Turning to `Cc1cc(C)c(C/C(=N\OC(=O)Cc2ccccc2)c2cc3ccccc3o2)c(C)c1`, the MIC with Staphylococcus aureus was determined as 256 µg/mL (≈ 622 µM); against Escherichia coli, 128 µg/mL (≈ 311 µM); in the test on Candida albicans, 128 µg/mL (≈ 311 µM).

For the compound `CO/N=C(\Cc1c(C)cc(C)cc1C)c1cc2ccccc2o1`, the MIC was found to be 256 µg/mL (≈ 833 µM) in the test with Staphylococcus aureus, 128 µg/mL (≈ 416 µM) with Escherichia coli and 64 µg/mL (≈ 208 µM) in the test on Candida albicans.

With `Cc1cc(C)c(C/C(=N/O)c2cc3ccccc3o2)c(C)c1`, the MIC against Staphylococcus aureus, in the test with Escherichia coli and in the test on Candida albicans was 128 µg/mL (≈ 436 µM) each time.

For the compound `OC(Cn1cncn1)(Cn1cncn1)c1ccc(F)cc1F` [FLUCONAZOLE], in the test on Candida albicans, the MIC worked out at 0.25 µg/mL (≈ 0.816 µM).

On to `C[C@@H](O)[C@H]1C(=O)N2C(C(=O)O)=C(S[C@@H]3CN[C@H](C(=O)N(C)C)C3)[C@H](C)[C@H]12` [MEROPENEM], for which the MIC against Staphylococcus aureus was 1 µg/mL (≈ 2.61 µM); in the test with Escherichia coli it was 0.125 µg/mL (≈ 0.326 µM).
